This note sets out measurements from ChEMBL document CHEMBL4699443, “Position of lipidation influences anticancer activity of Smac analogs” (Bioorg Med Chem Lett, 2019).

The subject of one data set is HCC1954. Briefly: Antiproliferative activity against human HCC1954 cells assessed as growth inhibition after 48 hrs by PrestoBlue dye based fluorescence assay. Format: functional, cell-based. Conditions: HCC1954, 48 h.
A further data set deals with VCaP. In words: Antiproliferative activity against human VCap cells assessed as growth inhibition after 48 hrs by PrestoBlue dye based fluorescence assay. Format: functional, cell-based.
Data set [1] can be described thus: Drug level in C57BL/6 mouse plasma at 10 mg/kg, sc after 30 mins by LC-MS analysis. The format is ADME, organism-based. Conditions: in vivo, 0.5 h. The procedure, abridged:
(§1)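 Mice individually weighed, then given a single SC dose of 10 mg/kg. Blood taken by retro-orbital bleeding at set time points. Plasma levels measured by triple-quadrupole LC/MS; plasma half-life derived from these levels.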

Data set [2] is described as follows: Cmax in C57BL/6 mouse at 10 mg/kg, sc by LC-MS analysis. The format is ADME, organism-based. Set-up: route subcutaneous, dose 10 mg/kg. The settings on record: in vivo. The procedure, abridged:
as §1

Data set [3] in a line: Tmax in C57BL/6 mouse at 10 mg/kg, sc by LC-MS analysis. Format: ADME, organism-based. The settings on record: in vivo. The procedure, abridged: as §1
For another data set, the system named is HepG2. Briefly: Antiproliferative activity against human HepG2 cells assessed as growth inhibition after 48 hrs by PrestoBlue dye based fluorescence assay. Format: functional, cell-based. Conditions: HepG2, 48 h.
Another data set has as its system T47D. Briefly: Antiproliferative activity against human T47D cells assessed as growth inhibition after 48 hrs by PrestoBlue dye based fluorescence assay. Format: functional, cell-based.

pEC50: −log10 of the molar value.

As to `CCCCCCCCCCCCCCCCS[C@H]1C[C@@H](C(=O)NCC(c2ccccc2)c2ccccc2)N(C(=O)[C@@H](NC(=O)[C@H](C)NC)C(C)(C)C)C1`, the pEC50 (commonly −log10 of the EC50, conventionally taken in molar units) is 4.76 in the data set with HCC1954 and 5.05 in the data set on VCaP.

In data set [1], `CCCCCCCCCCCCCCCc1cccc(O[C@H]2C[C@@H](C(=O)NC(c3ccccc3)c3ccccc3)N(C(=O)[C@@H](NC(=O)[C@H](C)NC)C(C)(C)C)C2)c1` showed a Cp of 1985.4 nM. Besides, the maximum concentration (Cmax) – broadly, the peak of the concentration-time curve – in data set [2] was found to be 3970.8 nM. Further, in data set [3], the Tmax (usually the time from dosing to the highest level) was determined as 15.5 h.

On to `CCCCCCCCCCCCCCCc1cccc(O[C@H]2C[C@@H](C(=O)NCC(c3ccccc3)c3ccccc3)N(C(=O)[C@@H](NC(=O)[C@H](C)NC)C(C)(C)C)C2)c1`, for which the negative logarithm of the EC50 (pEC50) in the data set with HepG2 was 5.27; in the data set on T47D it was 5.05.
